Laboratory results reported in ChEMBL document CHEMBL1156775 (J Med Chem, 2010).
pKi: −log10 of the molar value.

Columns and labels:
Mu-type opioid receptor = Mu-type opioid receptor (Homo sapiens, UniProt P35372); assay: Displacement of [3H]DAMGO from human mu opioid receptor expressed in CHO cells; assay type: cell-based
[1] = molecular target: Delta-type opioid receptor (Homo sapiens, UniProt P41143); assay: Displacement of [3H]naltrindole from human delta opioid receptor expressed in CHO cells; assay type: cell-based
Delta-type opioid receptor, sequence (P41143 whole entry): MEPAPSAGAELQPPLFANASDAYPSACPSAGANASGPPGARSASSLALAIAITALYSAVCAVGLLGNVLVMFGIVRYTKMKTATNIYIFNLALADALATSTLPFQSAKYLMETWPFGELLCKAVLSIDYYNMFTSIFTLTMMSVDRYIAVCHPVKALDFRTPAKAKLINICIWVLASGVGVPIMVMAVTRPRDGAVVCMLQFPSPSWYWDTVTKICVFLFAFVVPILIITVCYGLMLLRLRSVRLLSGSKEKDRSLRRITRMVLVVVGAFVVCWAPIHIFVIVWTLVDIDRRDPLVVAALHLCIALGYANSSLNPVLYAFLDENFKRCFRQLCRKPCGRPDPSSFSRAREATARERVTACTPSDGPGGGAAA
In short: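 CHO cells stably expressing a single human opioid receptor were grown in DMEM with 10% FBS and penicillin/streptomycin at 37 °C in 5% CO2. Their membranes were incubated with radioligand and 12 concentrations of test compound at 25 °C in 50 mM Tris-HCl, pH 7.5.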

Homo sapiens [2] = species on record: Homo sapiens; assay: Selectivity ratio of Ki for human delta opioid receptor to Ki for human mu opioid receptor
[3] = molecular target: Kappa-type opioid receptor (Homo sapiens, UniProt P41145); assay: Displacement of [3H]U69593 from human kappa opioid receptor expressed in CHO cells; assay type: cell-based
Kappa-type opioid receptor, sequence (P41145 whole entry): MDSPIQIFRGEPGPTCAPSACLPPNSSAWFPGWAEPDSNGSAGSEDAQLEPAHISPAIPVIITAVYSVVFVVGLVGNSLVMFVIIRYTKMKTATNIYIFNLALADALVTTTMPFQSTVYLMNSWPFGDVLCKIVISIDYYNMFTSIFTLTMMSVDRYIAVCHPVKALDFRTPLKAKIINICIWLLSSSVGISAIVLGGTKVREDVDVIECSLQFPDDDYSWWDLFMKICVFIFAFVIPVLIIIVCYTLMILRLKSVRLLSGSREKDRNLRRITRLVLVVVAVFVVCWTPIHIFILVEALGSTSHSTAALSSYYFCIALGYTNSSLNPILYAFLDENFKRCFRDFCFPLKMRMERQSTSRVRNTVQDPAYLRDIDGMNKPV

Homo sapiens [4] = species on record: Homo sapiens; assay: Selectivity ratio of Ki for human kappa opioid receptor to Ki for human mu opioid receptor

Mu-type opioid receptor, sequence (P35372 whole entry): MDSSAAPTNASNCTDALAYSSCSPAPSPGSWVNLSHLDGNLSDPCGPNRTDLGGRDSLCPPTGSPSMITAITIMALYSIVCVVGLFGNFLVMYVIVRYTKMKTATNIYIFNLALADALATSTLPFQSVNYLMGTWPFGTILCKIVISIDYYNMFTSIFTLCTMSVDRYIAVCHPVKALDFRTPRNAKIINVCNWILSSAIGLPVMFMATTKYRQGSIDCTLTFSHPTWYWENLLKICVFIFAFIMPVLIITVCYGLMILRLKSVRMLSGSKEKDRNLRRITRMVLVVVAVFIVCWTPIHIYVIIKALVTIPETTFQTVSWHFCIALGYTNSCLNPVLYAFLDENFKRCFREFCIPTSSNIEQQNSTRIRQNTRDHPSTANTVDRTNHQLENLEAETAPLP

O=C(Nc1ccccc1)Nc1ccc2c(c1)[C@@]13CCCC[C@H]1[C@@H](C2)N(CC1CC1)CC3
pKi (Mu-type opioid receptor): 8.41
pKi [1]: 7.80
Ratio Ki (Homo sapiens [2]): 4
pKi [3]: 8.80
Ratio Ki (Homo sapiens [4]): 0.5

c1ccc(Nc2ccc3c(c2)[C@@]24CCCC[C@H]2[C@@H](C3)N(CC2CC2)CC4)cc1
pKi (Mu-type opioid receptor): 10.10
pKi [1]: 8.27
Ratio Ki (Homo sapiens [2]): 68
pKi [3]: 10.33
Ratio Ki (Homo sapiens [4]): 0.5

CN1CC[C@]23CCCC[C@H]2[C@H]1Cc1ccc(NC(=O)Nc2ccc(I)cc2)cc13
pKi (Mu-type opioid receptor): 7.77
pKi [1]: 6.52
Ratio Ki (Homo sapiens [2]): 18
pKi [3]: 6.55
Ratio Ki (Homo sapiens [4]): 16

OCc1cc2c(cc1O)[C@@]13CCCC[C@H]1[C@@H](C2)N(CC1CCC1)CC3
pKi (Mu-type opioid receptor): 6.44
pKi [1]: < 5.00
pKi [3]: 7.07
Ratio Ki (Homo sapiens [4]): 0.25

O=C(Nc1ccc(I)cc1)Oc1ccc2c(c1)[C@@]13CCCC[C@H]1[C@@H](C2)N(CC1CCC1)CC3
pKi (Mu-type opioid receptor): 8.96
pKi [1]: 7.17
Ratio Ki (Homo sapiens [2]): 68
pKi [3]: 9.00
Ratio Ki (Homo sapiens [4]): 1

O=C(CCCCC(=O)NCc1cc2c(cc1O)[C@@]13CCCC[C@H]1[C@@H](C2)N(CC1CCC1)CC3)NCc1cc2c(cc1O)[C@@]13CCCC[C@H]1[C@@H](C2)N(CC1CCC1)CC3
pKi (Mu-type opioid receptor): 7.44
Ratio Ki (Homo sapiens [2]): 21
pKi [3]: 7.52
Ratio Ki (Homo sapiens [4]): 1

O/N=C\c1cc2c(cc1O)[C@@]13CCCC[C@H]1[C@@H](C2)N(CC1CCC1)CC3
Ratio Ki (Homo sapiens [2]): 47
Ratio Ki (Homo sapiens [4]): 0.16

CCN(CCCCN(CC)Cc1cc2c(cc1O)[C@@]13CCCC[C@H]1[C@@H](C2)N(CC1CCC1)CC3)Cc1cc2c(cc1O)[C@@]13CCCC[C@H]1[C@@H](C2)N(CC1CCC1)CC3
pKi (Mu-type opioid receptor): 6.80
pKi [1]: 5.96
Ratio Ki (Homo sapiens [2]): 7
pKi [3]: 7.36
Ratio Ki (Homo sapiens [4]): 0.3

CCC(O)c1cc2c(cc1O)[C@@]13CCCC[C@H]1[C@@H](C2)N(CC1CCC1)CC3 (mixture of isomers)
pKi (Mu-type opioid receptor): 6.74
pKi [1]: < 5.00
pKi [3]: 7.14
Ratio Ki (Homo sapiens [4]): 0.3

OCCCCCCCCCCC(O)c1cc2c(cc1O)[C@@]13CCCC[C@H]1[C@@H](C2)N(CC1CCC1)CC3 (mixture of isomers)
pKi (Mu-type opioid receptor): 7.44
pKi [1]: 6.21
Ratio Ki (Homo sapiens [2]): 23
pKi [3]: 7.59
Ratio Ki (Homo sapiens [4]): 1

CN1CC[C@]23CCCC[C@H]2[C@H]1Cc1cc2c(cc13)OCN(Cc1ccccc1)C2
pKi (Mu-type opioid receptor): 6.96
pKi [1]: < 5.00
pKi [3]: 6.51
Ratio Ki (Homo sapiens [4]): 3

CN1CC[C@]23CCCC[C@H]2[C@H]1Cc1ccc(NC(=O)Nc2ccccc2)cc13
pKi (Mu-type opioid receptor): 7.96
pKi [1]: 6.49
Ratio Ki (Homo sapiens [2]): 29
pKi [3]: 6.47
Ratio Ki (Homo sapiens [4]): 31

COc1ccc(Nc2ccc3c(c2)[C@@]24CCCC[C@H]2[C@@H](C3)N(CC2CC2)CC4)cc1
pKi (Mu-type opioid receptor): 10.59
pKi [1]: 8.77
Ratio Ki (Homo sapiens [2]): 65
pKi [3]: 10.52
Ratio Ki (Homo sapiens [4]): 1

CCCCC(O)c1cc2c(cc1O)[C@@]13CCCC[C@H]1[C@@H](C2)N(CC1CCC1)CC3 (mixture of isomers)
pKi (Mu-type opioid receptor): 7.77
pKi [1]: 7.14
Ratio Ki (Homo sapiens [2]): 6
pKi [3]: 7.89
Ratio Ki (Homo sapiens [4]): 1

Oc1cc2c(cc1C(O)CCCCCCCCCCC(O)c1cc3c(cc1O)[C@@]14CCCC[C@H]1[C@@H](C3)N(CC1CCC1)CC4)C[C@@H]1[C@@H]3CCCC[C@]23CCN1CC1CCC1 (mixture of isomers)
pKi (Mu-type opioid receptor): 7.46
pKi [1]: 6.14
Ratio Ki (Homo sapiens [2]): 24
pKi [3]: 7.51
Ratio Ki (Homo sapiens [4]): 1

CCCNCc1cc2c(cc1O)[C@@]13CCCC[C@H]1[C@@H](C2)N(CC1CCC1)CC3
pKi (Mu-type opioid receptor): 6.48
pKi [1]: < 5.00
pKi [3]: 6.46
Ratio Ki (Homo sapiens [4]): 1

COc1ccc(CN(Cc2ccc(OC)cc2)c2ccc3c(c2)[C@@]24CCCC[C@H]2[C@@H](C3)N(CC2CC2)CC4)cc1
pKi (Mu-type opioid receptor): 8.60
pKi [1]: 6.92
Ratio Ki (Homo sapiens [2]): 48
pKi [3]: 8.41
Ratio Ki (Homo sapiens [4]): 2

Oc1cc2c(cc1CNCCCCCCCCNCc1cc3c(cc1O)[C@@]14CCCC[C@H]1[C@@H](C3)N(CC1CCC1)CC4)C[C@@H]1[C@@H]3CCCC[C@]23CCN1CC1CCC1
pKi (Mu-type opioid receptor): 7.62
pKi [1]: 6.00
Ratio Ki (Homo sapiens [2]): 42
pKi [3]: 7.40
Ratio Ki (Homo sapiens [4]): 2

COc1ccc(Nc2ccc3c(c2)[C@@]24CCCC[C@H]2[C@@H](C3)N(CC2CCC2)CC4)cc1
pKi (Mu-type opioid receptor): 9.21
pKi [1]: 7.72
Ratio Ki (Homo sapiens [2]): 3
pKi [3]: 9.23
Ratio Ki (Homo sapiens [4]): 1

Oc1cc2c(cc1CNCCCCCCNCc1cc3c(cc1O)[C@@]14CCCC[C@H]1[C@@H](C3)N(CC1CCC1)CC4)C[C@@H]1[C@@H]3CCCC[C@]23CCN1CC1CCC1
pKi (Mu-type opioid receptor): 7.12
pKi [1]: 6.07
Ratio Ki (Homo sapiens [2]): 12
pKi [3]: 7.43
Ratio Ki (Homo sapiens [4]): 0.5

CN1CC[C@]23CCCC[C@H]2[C@H]1Cc1cc(CNCc2ccccc2)c(O)cc13
pKi (Mu-type opioid receptor): 6.72
pKi [1]: < 5.00
pKi [3]: 6.42
Ratio Ki (Homo sapiens [4]): 2

Ic1ccc(CNc2ccc3c(c2)[C@@]24CCCC[C@H]2[C@@H](C3)N(CC2CCC2)CC4)cc1
pKi (Mu-type opioid receptor): 8.27
pKi [1]: 6.72
Ratio Ki (Homo sapiens [2]): 35
pKi [3]: 8.24
Ratio Ki (Homo sapiens [4]): 1.1

Oc1cc2c(cc1CNCCCCNCc1cc3c(cc1O)[C@@]14CCCC[C@H]1[C@@H](C3)N(CC1CCC1)CC4)C[C@@H]1[C@@H]3CCCC[C@]23CCN1CC1CCC1
pKi (Mu-type opioid receptor): 8.17
pKi [1]: 6.72
Ratio Ki (Homo sapiens [2]): 28
pKi [3]: 8.31
Ratio Ki (Homo sapiens [4]): 0.7

Oc1cc2c(cc1C(O)CCCCC(O)c1cc3c(cc1O)[C@@]14CCCC[C@H]1[C@@H](C3)N(CC1CCC1)CC4)C[C@@H]1[C@@H]3CCCC[C@]23CCN1CC1CCC1 (mixture of isomers)
pKi (Mu-type opioid receptor): 7.13
pKi [1]: 5.80
Ratio Ki (Homo sapiens [2]): 24
pKi [3]: 7.17
Ratio Ki (Homo sapiens [4]): 1

Ic1ccc(CNc2ccc3c(c2)[C@@]24CCCC[C@H]2[C@@H](C3)N(CC2CC2)CC4)cc1
pKi (Mu-type opioid receptor): 9.15
pKi [1]: 7.47
pKi [3]: 9.10

Ic1ccc(CN(Cc2ccc(I)cc2)c2ccc3c(c2)[C@@]24CCCC[C@H]2[C@@H](C3)N(CC2CCC2)CC4)cc1
pKi (Mu-type opioid receptor): 7.80
pKi [1]: 6.02
Ratio Ki (Homo sapiens [2]): 60
pKi [3]: 7.80
Ratio Ki (Homo sapiens [4]): 1

COc1ccc(CNc2ccc3c(c2)[C@@]24CCCC[C@H]2[C@@H](C3)N(CC2CC2)CC4)cc1
pKi (Mu-type opioid receptor): 9.51
pKi [1]: 7.70
Ratio Ki (Homo sapiens [2]): 65
pKi [3]: 9.29
Ratio Ki (Homo sapiens [4]): 2

CCN(CCCCCCN(CC)Cc1cc2c(cc1O)[C@@]13CCCC[C@H]1[C@@H](C2)N(CC1CCC1)CC3)Cc1cc2c(cc1O)[C@@]13CCCC[C@H]1[C@@H](C2)N(CC1CCC1)CC3
pKi (Mu-type opioid receptor): 7.19
pKi [1]: 6.15
Ratio Ki (Homo sapiens [2]): 13
pKi [3]: 7.27
Ratio Ki (Homo sapiens [4]): 1

c1ccc(CNc2ccc3c(c2)[C@@]24CCCC[C@H]2[C@@H](C3)N(CC2CC2)CC4)cc1
pKi (Mu-type opioid receptor): 9.59
pKi [1]: 7.54
Ratio Ki (Homo sapiens [2]): 112
pKi [3]: 9.47
Ratio Ki (Homo sapiens [4]): 1.4

c1ccc(CNc2ccc3c(c2)[C@@]24CCCC[C@H]2[C@@H](C3)N(CC2CCC2)CC4)cc1
pKi (Mu-type opioid receptor): 8.77
pKi [1]: 6.89
Ratio Ki (Homo sapiens [2]): 76
pKi [3]: 8.55
Ratio Ki (Homo sapiens [4]): 1.6

O=C(Nc1ccc(I)cc1)Oc1ccc2c(c1)[C@@]13CCCC[C@H]1[C@@H](C2)N(CC1CC1)CC3
pKi (Mu-type opioid receptor): 9.24
pKi [1]: 7.84
Ratio Ki (Homo sapiens [2]): 24
pKi [3]: 9.22
Ratio Ki (Homo sapiens [4]): 1

O=C(Nc1ccc(I)cc1)Nc1ccc2c(c1)[C@@]13CCCC[C@H]1[C@@H](C2)N(CC1CCC1)CC3
pKi (Mu-type opioid receptor): 7.62
pKi [1]: 6.60
Ratio Ki (Homo sapiens [2]): 4
pKi [3]: 7.55
Ratio Ki (Homo sapiens [4]): 0.5

O=C(Nc1ccc(I)cc1)Nc1ccc2c(c1)[C@@]13CCCC[C@H]1[C@@H](C2)N(CC1CC1)CC3
pKi (Mu-type opioid receptor): 7.64
pKi [1]: 7.03
Ratio Ki (Homo sapiens [2]): 4
pKi [3]: 7.92
Ratio Ki (Homo sapiens [4]): 0.5

NCc1cc2c(cc1O)[C@@]13CCCC[C@H]1[C@@H](C2)N(CC1CCC1)CC3
pKi (Mu-type opioid receptor): 6.54
pKi [1]: < 5.00
pKi [3]: 6.85
Ratio Ki (Homo sapiens [4]): 0.5

c1ccc(Nc2ccc3c(c2)[C@@]24CCCC[C@H]2[C@@H](C3)N(CC2CCC2)CC4)cc1
pKi (Mu-type opioid receptor): 8.77
pKi [1]: 7.41
Ratio Ki (Homo sapiens [2]): 2
pKi [3]: 8.82
Ratio Ki (Homo sapiens [4]): 1

CN1CC[C@]23CCCC[C@H]2[C@H]1Cc1ccc(OC(=O)Nc2ccc(I)cc2)cc13
pKi (Mu-type opioid receptor): 9.47
pKi [1]: 6.80
Ratio Ki (Homo sapiens [2]): 4
pKi [3]: 8.28
Ratio Ki (Homo sapiens [4]): 15
